In ChEMBL document CHEMBL1142890, “Structure-antibacterial activity of arylcarbonyl- and arylsulfonyl-piperazine 5-triazolylmethyl oxazolidinones” (2007):
Converted amounts (≈) assume the structure as drawn.

How the values were obtained:
Enterococcus [1] = assay: Antimicrobial activity against vancomycin-resistant Enterococcus by agar dilution method; format: functional
In short: (§1)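 Agar dilution per CLSI on Mueller-Hinton agar, test agents at 0.12 to 8 µg/ml; test compounds dissolved in 20% water in DMSO, linezolid in 40% water in ethanol, vancomycin in water. Clinical isolates inoculated at final 10^7 CFU/ml, incubated 35 °C for 18 h. MIC = lowest concentration completely inhibiting growth; reported as range across isolates.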

Staphylococcus aureus [2] = assay: Antimicrobial activity against methicillin-resistant Staphylococcus aureus by agar dilution method; format: functional; in short: as §1
Staphylococcus aureus [3] = assay: Antimicrobial activity against methicillin-susceptible Staphylococcus aureus by agar dilution method; format: functional; in short: as §1
Haemophilus influenzae = assay: Antimicrobial activity against Haemophilus influenzae; format: functional
Escherichia coli = assay: Antimicrobial activity against Escherichia coli ATCC 25922; format: functional
Staphylococcus [4] = assay: Antimicrobial activity against methicillin-susceptible coagulase-negative staphylococcus by agar dilution method; format: functional; in short: as §1
Staphylococcus [5] = assay: Antimicrobial activity against methicillin-resistant coagulase-negative Staphylococcus by agar dilution method; format: functional; in short: as §1
Enterococcus [6] = assay: Antimicrobial activity against vancomycin-sensitive Enterococcus by agar dilution method; format: functional; in short: as §1
Streptococcus pneumoniae = assay: Antimicrobial activity against Streptococcus pneumoniae by agar dilution method; format: functional
In short: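 Agar dilution per CLSI on Mueller–Hinton agar holding drug dilutions from 0.12 to 8 µg/ml. Staphylococci and enterococci tested on plain MH agar, S. pneumoniae on MH agar with 5% sheep blood. Test compounds dissolved in 20% water in DMSO. Inoculum 10⁷ CFU/ml, incubated 35 °C for 18 h. MIC was the lowest concentration giving complete growth inhibition.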

Staphylococcus aureus [7] = assay: Antimicrobial activity against Staphylococcus aureus ATCC 25922 in presence of 50% human plasma […]; format: functional; conditions: ATCC 25923, Plasma, in the assay text read “ATCC 25923” for “ATCC 25922”
In short: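 S. aureus ATCC 25923 tested in Mueller–Hinton broth supplemented with 50% human plasma. Test compounds dissolved in 20% water in DMSO. Inoculum 10⁷ CFU/ml, incubated 35 °C for 18 h. MIC was the lowest concentration completely inhibiting growth.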

Moraxella catarrhalis = assay: Antimicrobial activity against Moraxella catarrhalis; format: functional
Staphylococcus aureus [8] = assay: Antimicrobial activity against Staphylococcus aureus ATCC 25923 by agar dilution method

Structure (SMILES)	MIC (Enterococcus [1]) [µg/mL]	MIC (Staphylococcus aureus [2]) [µg/mL]	MIC (Staphylococcus aureus [3]) [µg/mL]	MIC (Haemophilus influenzae) [µg/mL]	MIC (Escherichia coli) [µg/mL]	MIC (Staphylococcus [4]) [µg/mL]	MIC (Staphylococcus [5]) [µg/mL]	MIC (Enterococcus [6]) [µg/mL]	MIC (Streptococcus pneumoniae) [µg/mL]	MIC (Staphylococcus aureus [7]) [µg/mL]	MIC (Moraxella catarrhalis) [µg/mL]	MIC (Staphylococcus aureus [8]) [µg/mL]
O=C(c1cccnc1)N1CCN(c2ccc(N3C[C@H](Cn4ccnn4)OC3=O)cc2F)CC1	0.5 (≈ 1.11 µM)	0.5 (≈ 1.11 µM)	0.5 (≈ 1.11 µM)	≥ 8	≥ 8	0.5 (≈ 1.11 µM)	0.5 (≈ 1.11 µM)	1 (≈ 2.22 µM)	0.5 (≈ 1.11 µM)	4	≥ 8	1 (≈ 2.22 µM)
O=C(c1ccncc1)N1CCN(c2ccc(N3C[C@H](Cn4ccnn4)OC3=O)cc2F)CC1	0.5 (≈ 1.11 µM)	0.5 (≈ 1.11 µM)	0.5 (≈ 1.11 µM)	≥ 8	≥ 8	0.25 (≈ 0.554 µM)	0.5 (≈ 1.11 µM)	1 (≈ 2.22 µM)	1 (≈ 2.22 µM)	8	≥ 8	1 (≈ 2.22 µM)
O=C(c1cccnc1Cl)N1CCN(c2ccc(N3C[C@H](Cn4ccnn4)OC3=O)cc2F)CC1	1 (≈ 2.06 µM)	0.5 (≈ 1.03 µM)	0.5 (≈ 1.03 µM)	≥ 8	≥ 8	0.5 (≈ 1.03 µM)	0.5 (≈ 1.03 µM)	1 (≈ 2.06 µM)	1 (≈ 2.06 µM)	4	≥ 8	2 (≈ 4.12 µM)
O=C(c1cccs1)N1CCN(c2ccc(N3C[C@H](Cn4ccnn4)OC3=O)cc2F)CC1	0.5 (≈ 1.1 µM)	0.5 (≈ 1.1 µM)	0.5 (≈ 1.1 µM)	≥ 8	≥ 8	0.25 (≈ 0.548 µM)	0.25 (≈ 0.548 µM)	0.5 (≈ 1.1 µM)	0.25 (≈ 0.548 µM)	4	≥ 8	0.5 (≈ 1.1 µM)
O=C(C(=O)N1CCN(c2ccc(N3C[C@H](Cn4ccnn4)OC3=O)cc2F)CC1)c1cccs1	0.25 (≈ 0.516 µM)	0.25 (≈ 0.516 µM)	0.25 (≈ 0.516 µM)	≥ 8	≥ 8	0.25 (≈ 0.516 µM)	0.25 (≈ 0.516 µM)	0.5 (≈ 1.03 µM)	0.25 (≈ 0.516 µM)	2	≥ 8	0.5 (≈ 1.03 µM)
O=C1O[C@@H](Cn2ccnn2)CN1c1ccc(N2CCOCC2)c(F)c1	1 (≈ 2.88 µM)	0.5 (≈ 1.44 µM)	0.5 (≈ 1.44 µM)	≥ 8	≥ 8	0.5 (≈ 1.44 µM)	0.5 (≈ 1.44 µM)	0.5 (≈ 1.44 µM)	0.5 (≈ 1.44 µM)	1	≥ 8	1 (≈ 2.88 µM)
Cc1cccc(S(=O)(=O)N2CCN(c3ccc(N4C[C@H](Cn5ccnn5)OC4=O)cc3F)CC2)c1	–	2 (≈ 4 µM)	4 (≈ 7.99 µM)	≥ 8	≥ 8	2 (≈ 4 µM)	2 (≈ 4 µM)	> 8	2 (≈ 4 µM)	> 8	≥ 8	> 8
Cc1ccc(S(=O)(=O)N2CCN(c3ccc(N4C[C@H](Cn5ccnn5)OC4=O)cc3F)CC2)cc1	–	–	> 8	≥ 8	≥ 8	> 8	–	> 8	2 (≈ 4 µM)	> 8	≥ 8	> 8
O=C(c1ccccc1)N1CCN(c2ccc(N3C[C@H](Cn4ccnn4)OC3=O)cc2F)CC1	0.25 (≈ 0.555 µM)	0.25 (≈ 0.555 µM)	0.25 (≈ 0.555 µM)	≥ 8	≥ 8	0.25 (≈ 0.555 µM)	0.25 (≈ 0.555 µM)	0.25 (≈ 0.555 µM)	1 (≈ 2.22 µM)	1	≥ 8	1 (≈ 2.22 µM)
O=C(/C=C/c1ccccc1Cl)N1CCN(c2ccc(N3C[C@H](Cn4ccnn4)OC3=O)cc2F)CC1	0.25 (≈ 0.489 µM)	0.25 (≈ 0.489 µM)	0.25 (≈ 0.489 µM)	≥ 8	≥ 8	0.25 (≈ 0.489 µM)	0.25 (≈ 0.489 µM)	0.5 (≈ 0.979 µM)	4 (≈ 7.83 µM)	> 8	≥ 8	0.5 (≈ 0.979 µM)
O=C(c1ccco1)N1CCN(c2ccc(N3C[C@H](Cn4ccnn4)OC3=O)cc2F)CC1	0.5 (≈ 1.14 µM)	0.5 (≈ 1.14 µM)	0.5 (≈ 1.14 µM)	≥ 8	≥ 8	0.25 (≈ 0.568 µM)	0.25 (≈ 0.568 µM)	0.5 (≈ 1.14 µM)	0.25 (≈ 0.568 µM)	4	≥ 8	1 (≈ 2.27 µM)
CC(=O)NC[C@H]1CN(c2ccc(N3CCOCC3)c(F)c2)C(=O)O1 [LINEZOLID]	2 (≈ 5.93 µM)	0.5 (≈ 1.48 µM)	1 (≈ 2.96 µM)	≥ 8	≥ 8	0.25 (≈ 0.741 µM)	1 (≈ 2.96 µM)	0.5 (≈ 1.48 µM)	–	–	≥ 8	–
CN[C@H](CC(C)C)C(=O)N[C@H]1C(=O)N[C@@H](CC(N)=O)C(=O)N[C@H]2C(=O)N[C@H]3C(=O)N[C@H](C(=O)N[C@H](C(=O)O)c4cc(O)cc(O)c4-c4cc3ccc4O)[C@H](O)c3ccc(c(Cl)c3)Oc3cc2cc(c3O[C@@H]2O[C@H](CO)[C@@H](O)[C@H](O)[C@H]2O[C@H]2C[C@](C)(N)[C@H](O)[C@H](C)O2)Oc2ccc(cc2Cl)[C@H]1O [VANCOMYCIN]	> 64	–	–	≥ 8	≥ 8	1 (≈ 0.69 µM)	1 (≈ 0.69 µM)	0.25 (≈ 0.173 µM)	0.5 (≈ 0.345 µM)	–	≥ 8	–
